The target of assay [1] is Cyclin-dependent kinase 1 (Homo sapiens) (UniProt P06493). The experiment in a line: Inhibition of CDK1 at 10 uM by HTRF assay relative to control. In outline: (§1)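 HTRF kinase assay, one panel of kinases. Inhibitor stock 50 µM in 100% DMSO; tested at 10 µM. ATP and substrate at final levels near Km. Final buffer: 50 mM Hepes/NaOH pH 7.4, 40 µM Na3VO4, 0.005% Tween-20, 1 mM DTT, MnCl2 or MgCl2 at kinase-dependent levels. Started by adding ATP/substrate. Reaction run at room temperature, time varied by kinase. Detection mix in 50 mM Hepes pH 7.4, 0.1% BSA, 150 mM KF, incubated ≥1 h at room temperature. Activity expressed as % of uninhibited control; n=2.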
On the technique in general: In TR-FRET formats the signal depends on donor and acceptor labels being close together.

In assay [2] the target is Protein kinase C alpha type (Homo sapiens) (UniProt P17252). The experiment in a line: Inhibition of PKCalpha at 10 uM by HTRF assay relative to control. In outline:
as §1

Assay [3] addresses Ribosomal protein S6 kinase beta-1 (Homo sapiens) (UniProt P23443). The experiment in a line: Inhibition of p70S6K at 10 uM by HTRF assay relative to control. In outline: as §1
Assay [4] has as its target Tyrosine-protein kinase Fes/Fps (Homo sapiens) (UniProt P07332). The experiment in a line: Inhibition of FES at 10 uM by HTRF assay relative to control. In outline:
as §1

The target in assay [5] is Vascular endothelial growth factor receptor 1 (Homo sapiens) (UniProt P17948). The experiment in a line: Inhibition of FLT1 at 10 uM by HTRF assay relative to control. In outline: as §1
The target in assay [6] is T1, Calcium/calmodulin-dependent protein kinase type IV (Homo sapiens) (UniProt Q16566).
T1 sequence (whole entry): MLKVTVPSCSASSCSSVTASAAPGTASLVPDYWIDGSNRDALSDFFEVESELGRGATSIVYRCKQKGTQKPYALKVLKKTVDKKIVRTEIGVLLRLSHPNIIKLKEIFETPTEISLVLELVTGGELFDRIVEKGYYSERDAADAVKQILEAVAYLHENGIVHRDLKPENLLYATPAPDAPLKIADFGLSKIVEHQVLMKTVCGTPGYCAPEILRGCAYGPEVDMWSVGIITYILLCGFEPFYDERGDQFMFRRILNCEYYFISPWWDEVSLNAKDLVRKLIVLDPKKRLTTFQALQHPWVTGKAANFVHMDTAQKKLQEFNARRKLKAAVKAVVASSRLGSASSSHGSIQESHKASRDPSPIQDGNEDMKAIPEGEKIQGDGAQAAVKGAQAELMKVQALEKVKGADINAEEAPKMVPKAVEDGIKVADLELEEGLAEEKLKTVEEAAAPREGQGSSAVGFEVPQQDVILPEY
The experiment in a line: Inhibition of CaMK4 at 10 uM by HTRF assay relative to control. In outline:
as §1

The target of assay [7] is T2, Ephrin type-B receptor 4 (Homo sapiens) (UniProt P54760).
T2 sequence (whole entry): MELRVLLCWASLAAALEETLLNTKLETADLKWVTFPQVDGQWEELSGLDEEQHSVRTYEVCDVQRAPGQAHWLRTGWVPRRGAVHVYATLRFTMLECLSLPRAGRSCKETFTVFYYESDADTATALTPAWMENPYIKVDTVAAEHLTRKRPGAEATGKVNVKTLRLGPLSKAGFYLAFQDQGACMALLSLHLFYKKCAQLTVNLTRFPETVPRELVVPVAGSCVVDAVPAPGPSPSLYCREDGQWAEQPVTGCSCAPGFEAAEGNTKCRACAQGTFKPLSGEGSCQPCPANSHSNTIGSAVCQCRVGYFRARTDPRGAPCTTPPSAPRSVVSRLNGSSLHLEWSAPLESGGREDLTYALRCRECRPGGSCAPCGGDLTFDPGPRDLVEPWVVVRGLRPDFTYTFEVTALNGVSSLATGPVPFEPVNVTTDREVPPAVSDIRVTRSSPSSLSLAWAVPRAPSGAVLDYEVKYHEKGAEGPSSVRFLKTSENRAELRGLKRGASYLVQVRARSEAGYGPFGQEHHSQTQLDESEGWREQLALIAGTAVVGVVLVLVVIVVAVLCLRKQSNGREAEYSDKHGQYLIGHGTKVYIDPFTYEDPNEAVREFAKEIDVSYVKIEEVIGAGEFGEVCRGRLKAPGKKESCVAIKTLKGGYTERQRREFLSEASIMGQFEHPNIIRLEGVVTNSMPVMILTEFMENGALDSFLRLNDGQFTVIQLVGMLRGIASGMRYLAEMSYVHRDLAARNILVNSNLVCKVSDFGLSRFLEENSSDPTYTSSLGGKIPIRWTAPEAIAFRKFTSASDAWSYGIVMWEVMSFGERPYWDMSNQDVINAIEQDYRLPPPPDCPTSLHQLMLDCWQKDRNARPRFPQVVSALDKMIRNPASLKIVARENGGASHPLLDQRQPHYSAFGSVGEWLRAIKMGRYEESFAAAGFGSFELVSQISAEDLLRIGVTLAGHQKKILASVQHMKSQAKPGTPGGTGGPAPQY
The experiment in a line: Inhibition of EphB4 at 10 uM by HTRF assay relative to control. The procedure, abridged:
as §1

Assay [8] concerns the target Cyclin-dependent kinase 2 (Homo sapiens) (UniProt P24941). The experiment in a line: Inhibition of CDK2 at 10 uM by HTRF assay relative to control. In outline: as §1
Assay [9] deals with Proto-oncogene tyrosine-protein kinase Src (Homo sapiens) (UniProt P12931). The experiment in a line: Inhibition of Src at 10 uM by HTRF assay relative to control. In outline: as §1
Assay [10] deals with T3, Serine/threonine-protein kinase Chk1 (Homo sapiens) (UniProt O14757).
T3 sequence (whole entry): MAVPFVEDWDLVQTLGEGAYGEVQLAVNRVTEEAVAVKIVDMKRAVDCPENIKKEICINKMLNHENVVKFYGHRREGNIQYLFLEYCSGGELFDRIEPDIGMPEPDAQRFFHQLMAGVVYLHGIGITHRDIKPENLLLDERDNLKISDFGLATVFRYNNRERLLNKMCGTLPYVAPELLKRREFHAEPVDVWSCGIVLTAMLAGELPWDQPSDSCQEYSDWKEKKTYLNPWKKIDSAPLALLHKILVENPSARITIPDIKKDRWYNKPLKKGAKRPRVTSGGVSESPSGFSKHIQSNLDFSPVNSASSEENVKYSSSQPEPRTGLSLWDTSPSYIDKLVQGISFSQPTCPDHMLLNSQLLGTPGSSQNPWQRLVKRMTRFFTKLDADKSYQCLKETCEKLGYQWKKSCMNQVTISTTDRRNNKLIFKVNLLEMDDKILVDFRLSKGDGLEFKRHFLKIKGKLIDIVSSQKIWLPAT
The experiment in a line: Inhibition of CHK1 at 10 uM by HTRF assay relative to control. In outline: as §1

The target of assay [11] is Protein kinase C gamma type (Homo sapiens) (UniProt P05129). The experiment in a line: Inhibition of PKCgamma at 10 uM by HTRF assay relative to control. In outline: as §1
The target of assay [12] is Vascular endothelial growth factor receptor 2 (Homo sapiens) (UniProt P35968). The experiment in a line: Inhibition of KDR at 10 uM by HTRF assay relative to control. In outline:
as §1

Assay [13] has as its target High affinity nerve growth factor receptor (Homo sapiens) (UniProt P04629). The experiment in a line: Inhibition of TrkA at 10 uM by HTRF assay relative to control. In outline:
as §1

Ribosomal protein S6 kinase beta-1 (Homo sapiens), sequence (P23443 whole entry, looked up): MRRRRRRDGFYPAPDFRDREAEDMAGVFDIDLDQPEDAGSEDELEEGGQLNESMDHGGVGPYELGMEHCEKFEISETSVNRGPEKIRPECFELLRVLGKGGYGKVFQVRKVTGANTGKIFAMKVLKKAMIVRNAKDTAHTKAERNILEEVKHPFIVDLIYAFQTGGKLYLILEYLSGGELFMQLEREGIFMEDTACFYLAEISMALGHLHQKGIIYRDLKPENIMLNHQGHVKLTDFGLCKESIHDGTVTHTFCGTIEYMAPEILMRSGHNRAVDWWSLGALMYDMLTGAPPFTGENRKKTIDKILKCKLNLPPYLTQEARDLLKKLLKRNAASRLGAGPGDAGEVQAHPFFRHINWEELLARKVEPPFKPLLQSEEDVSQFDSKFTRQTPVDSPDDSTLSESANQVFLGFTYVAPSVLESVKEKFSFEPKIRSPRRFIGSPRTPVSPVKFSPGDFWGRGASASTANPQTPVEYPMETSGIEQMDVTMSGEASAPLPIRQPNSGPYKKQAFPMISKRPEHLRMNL
Proto-oncogene tyrosine-protein kinase Src (Homo sapiens), sequence (P12931 2-536 limits assumed): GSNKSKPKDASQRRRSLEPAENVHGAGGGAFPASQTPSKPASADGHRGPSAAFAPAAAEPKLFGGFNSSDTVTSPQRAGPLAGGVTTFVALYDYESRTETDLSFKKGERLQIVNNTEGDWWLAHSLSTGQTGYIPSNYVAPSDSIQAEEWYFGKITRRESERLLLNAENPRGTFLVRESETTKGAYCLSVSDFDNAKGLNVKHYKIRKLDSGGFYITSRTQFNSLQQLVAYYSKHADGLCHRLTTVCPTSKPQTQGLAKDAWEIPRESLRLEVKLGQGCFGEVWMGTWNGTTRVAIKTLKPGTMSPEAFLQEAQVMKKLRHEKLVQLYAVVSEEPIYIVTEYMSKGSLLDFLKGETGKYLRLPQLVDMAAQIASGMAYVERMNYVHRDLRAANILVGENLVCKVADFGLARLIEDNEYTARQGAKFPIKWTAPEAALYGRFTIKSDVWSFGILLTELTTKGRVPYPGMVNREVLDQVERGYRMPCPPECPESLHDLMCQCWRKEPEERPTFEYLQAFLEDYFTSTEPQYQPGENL
Cyclin-dependent kinase 1 (Homo sapiens), sequence (P06493 whole entry, looked up): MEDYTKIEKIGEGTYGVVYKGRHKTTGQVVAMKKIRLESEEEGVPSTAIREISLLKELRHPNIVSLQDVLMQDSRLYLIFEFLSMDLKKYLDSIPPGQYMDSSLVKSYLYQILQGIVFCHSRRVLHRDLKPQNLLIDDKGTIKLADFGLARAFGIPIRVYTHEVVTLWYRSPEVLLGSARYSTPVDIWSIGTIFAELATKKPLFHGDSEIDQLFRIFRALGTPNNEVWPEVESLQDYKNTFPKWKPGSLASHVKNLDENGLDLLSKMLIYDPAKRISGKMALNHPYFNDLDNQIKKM
Vascular endothelial growth factor receptor 1 (Homo sapiens), sequence (P17948 whole entry): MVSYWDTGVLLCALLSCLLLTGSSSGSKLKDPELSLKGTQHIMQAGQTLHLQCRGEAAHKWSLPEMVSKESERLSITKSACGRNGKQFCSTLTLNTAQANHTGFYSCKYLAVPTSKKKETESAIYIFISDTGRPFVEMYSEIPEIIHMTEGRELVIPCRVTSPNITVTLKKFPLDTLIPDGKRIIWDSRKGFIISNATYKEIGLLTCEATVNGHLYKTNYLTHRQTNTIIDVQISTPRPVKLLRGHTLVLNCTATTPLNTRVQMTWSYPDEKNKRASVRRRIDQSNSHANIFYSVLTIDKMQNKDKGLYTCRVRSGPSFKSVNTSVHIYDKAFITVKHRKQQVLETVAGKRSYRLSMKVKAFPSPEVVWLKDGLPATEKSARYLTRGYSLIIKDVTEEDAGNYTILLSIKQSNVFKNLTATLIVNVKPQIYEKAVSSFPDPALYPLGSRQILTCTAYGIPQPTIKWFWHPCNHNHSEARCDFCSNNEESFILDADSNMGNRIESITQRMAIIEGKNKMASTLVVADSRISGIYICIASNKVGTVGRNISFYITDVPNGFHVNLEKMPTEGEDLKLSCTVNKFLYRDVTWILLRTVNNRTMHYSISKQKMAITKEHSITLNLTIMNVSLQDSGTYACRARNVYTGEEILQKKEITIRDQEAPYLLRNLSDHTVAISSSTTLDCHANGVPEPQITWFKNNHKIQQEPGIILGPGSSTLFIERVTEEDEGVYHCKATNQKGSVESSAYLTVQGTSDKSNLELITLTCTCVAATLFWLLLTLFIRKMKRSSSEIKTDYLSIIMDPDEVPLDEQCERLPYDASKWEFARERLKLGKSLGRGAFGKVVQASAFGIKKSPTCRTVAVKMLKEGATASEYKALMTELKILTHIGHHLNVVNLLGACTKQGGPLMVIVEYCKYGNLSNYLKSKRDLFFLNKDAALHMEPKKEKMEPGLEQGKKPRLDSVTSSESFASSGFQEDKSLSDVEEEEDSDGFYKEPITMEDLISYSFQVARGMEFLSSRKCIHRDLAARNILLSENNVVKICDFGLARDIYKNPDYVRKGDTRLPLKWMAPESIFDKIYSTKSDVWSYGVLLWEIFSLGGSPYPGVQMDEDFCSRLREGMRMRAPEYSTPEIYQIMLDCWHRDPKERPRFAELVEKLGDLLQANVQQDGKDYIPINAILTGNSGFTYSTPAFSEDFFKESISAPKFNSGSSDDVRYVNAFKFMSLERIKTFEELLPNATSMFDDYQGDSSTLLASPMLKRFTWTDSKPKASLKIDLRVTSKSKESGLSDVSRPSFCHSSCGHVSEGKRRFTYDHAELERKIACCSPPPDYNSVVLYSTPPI
Tyrosine-protein kinase Fes/Fps (Homo sapiens), sequence (P07332 whole entry): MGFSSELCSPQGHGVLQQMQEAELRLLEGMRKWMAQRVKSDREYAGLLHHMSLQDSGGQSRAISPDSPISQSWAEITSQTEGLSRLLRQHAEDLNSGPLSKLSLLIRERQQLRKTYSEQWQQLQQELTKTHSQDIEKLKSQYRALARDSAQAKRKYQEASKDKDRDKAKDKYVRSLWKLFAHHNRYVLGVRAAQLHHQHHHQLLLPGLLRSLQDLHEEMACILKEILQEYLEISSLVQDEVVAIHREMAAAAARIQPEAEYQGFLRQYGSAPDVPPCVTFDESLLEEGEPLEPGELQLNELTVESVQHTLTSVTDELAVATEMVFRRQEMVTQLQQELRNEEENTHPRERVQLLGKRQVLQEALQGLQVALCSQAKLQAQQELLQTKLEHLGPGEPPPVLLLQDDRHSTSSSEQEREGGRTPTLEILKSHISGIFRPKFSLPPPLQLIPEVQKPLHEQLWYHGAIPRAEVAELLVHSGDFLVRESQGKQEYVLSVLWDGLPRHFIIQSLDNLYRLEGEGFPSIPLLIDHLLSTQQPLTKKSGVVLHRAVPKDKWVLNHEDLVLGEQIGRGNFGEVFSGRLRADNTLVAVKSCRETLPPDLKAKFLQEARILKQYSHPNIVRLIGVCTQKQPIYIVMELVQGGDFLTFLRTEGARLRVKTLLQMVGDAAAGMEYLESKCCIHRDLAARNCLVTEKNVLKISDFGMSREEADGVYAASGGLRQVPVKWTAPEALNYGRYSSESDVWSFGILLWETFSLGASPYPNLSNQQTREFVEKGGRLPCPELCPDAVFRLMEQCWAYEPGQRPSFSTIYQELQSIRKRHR

By inhibition is commonly meant how much of the control response was suppressed. For `Cc1cccc(CN2CCN(c3cc(N(C)c4cccc(C)c4)ncn3)CC2)c1`, the inhibition in [1] was found to be 0%; in assay [2], 3%; in assay [3] it was 10%; in assay [4] it was 4%; in assay [5], 0%; in assay [6], 0%. Moreover, the inhibition stood at 0% in [7]; 0% in assay [8]; 8% in assay [9]; 0% in assay [10]; 2% in assay [11]; 3% in assay [12]. In [13], this molecule showed an inhibition of 4%.

Take `CN(CCCn1ccnc1)C(=O)[C@@H]1CCCN1c1nccc(Nc2ccccc2)n1`: the inhibition is 0% in [1]; 0% in [2]; 6% in [3]; 1% in assay [4]; 4% in [5]; 0% in [6]. Further, the inhibition was 0% in [7]; 24% in [8]; 8% in [9]; 0% in assay [10]; 0% in assay [11]; 3% in [12]. The same molecule registered an inhibition in assay [13] of 11%.

For `Cc1cccc(N(C)c2cc(Nc3ccc(CC(=O)Nc4ccc5ncsc5c4)cc3)ncn2)c1`, the inhibition in [1] is 0%; in [2], 0%; in [3] it was 18%; in [4] it was 24%; in assay [5], 22%; in assay [6], 0%. Also, the inhibition in assay [7] worked out at 0%; in assay [8], 4%; in [9] it was 6%; in [10], 1%; in assay [11] it was 5%; in assay [12], 40%. Further, the inhibition in [13] is 23%.

On to `O=C(NCCc1ccc(O)cc1)c1cccc(Nc2nccc(Nc3ccc4ncsc4c3)n2)c1`, for which the inhibition in assay [1] was 0%; in assay [2], 0%; in [3], 0%; in assay [4], 45%; in assay [5], 42%; in [6], 0%. The inhibition in [7] was 0%; in assay [8] it was 8%; in [9], 71%; in [10] it was 0%; in [11], 16%; in assay [12] it was 43%. In addition, the inhibition in assay [13] was found to be 27%.

Regarding `COC[C@@H]1CCCN1C(=O)[C@@H]1CCCN1c1cc(Nc2cccc(OC)c2)nc(N)n1`, the inhibition in assay [1] came out at 5%; in assay [2] it was 5%; in assay [3] it was 9%; in [4], 8%; in [5], 3%; in assay [6], 0%. Further, the inhibition in assay [7] was 0%; in assay [8], 7%; in assay [9] it was 4%; in [10], 1%; in assay [11] it was 0%; in [12], 4%. The inhibition in [13] was 9%.

Regarding `Cc1cc(C(=O)N2CCN(c3ncnc4c3CN(Cc3ccccc3)CC4)CC2)c(C)n1C`, the inhibition worked out at 0% in assay [1]; 0% in assay [2]; 7% in [3]; 0% in [4]; 0% in assay [5]; 0% in assay [6]. Also, the inhibition in assay [7] is 0%; in assay [8] it was 3%; in [9], 0%; in [10] it was 3%; in [11], 6%; in assay [12], 0%. The molecule also came in with an inhibition in assay [13] of 0%.

For `Cc1cccc(Oc2ccnc(N3CCC[C@H]3C(=O)NCCCn3ccnc3)n2)c1`, the inhibition was 0% in assay [1]; 0% in assay [2]; 7% in assay [3]; 2% in assay [4]; 0% in assay [5]; 0% in assay [6]. Besides, the inhibition came to 0% in assay [7]; 3% in [8]; 0% in assay [9]; 3% in assay [10]; 1% in assay [11]; 11% in assay [12]. In assay [13], this molecule came in with an inhibition of 7%.

Consider `CN(CCc1ccccn1)C(=O)[C@@H]1CCCN1c1nccc(Nc2ccccc2)n1`, for which the inhibition in [1] worked out at 0%; in assay [2], 1%; in [3], 12%; in assay [4] it was 8%; in assay [5], 0%; in assay [6], 0%. The inhibition stood at 0% in [7]; 5% in assay [8]; 0% in assay [9]; 1% in [10]; 6% in [11]; 2% in assay [12]. Further, in assay [13], the inhibition is 8%.

Regarding `COc1cccc(Nc2cc(Nc3cccc(C(=O)NCCCn4ccnc4)c3)nc(N)n2)c1`, the inhibition was 2% in assay [1]; 2% in assay [2]; 14% in assay [3]; 18% in assay [4]; 4% in assay [5]; 0% in assay [6]. For the same molecule, the inhibition stood at 0% in assay [7]; 2% in [8]; 10% in assay [9]; 5% in [10]; 0% in assay [11]; 13% in assay [12]. Further, the inhibition in assay [13] was 7%.

For the molecule `COc1cccc(Nc2cc(N3CCC[C@H]3C(=O)NCCN3CCCCC3)nc(N)n2)c1`, the inhibition is 0% in [1]; 5% in assay [2]; 14% in assay [3]; 4% in [4]; 13% in assay [5]; 0% in [6]. Moreover, the inhibition in [7] was determined as 0%; in assay [8], 12%; in [9], 1%; in [10], 3%; in assay [11], 2%; in assay [12], 5%. Also, the inhibition in [13] was 8%.

Turning to `O=C(c1nc(SCc2ccc(Cl)cc2)n2ccccc12)N1CCN(c2ncnc3c2CN(Cc2ccccc2)CC3)CC1`, the inhibition in assay [1] was found to be 0%; in [2] it was 0%; in [3], 3%; in [4], 0%; in assay [5], 0%; in [6], 0%. Also, the inhibition in assay [7] came out at 0%; in [8] it was 0%; in assay [9], 0%; in [10], 5%; in assay [11], 4%; in [12] it was 10%. The molecule further showed an inhibition in [13] of 5%.
